Source: ChEMBL document CHEMBL3297708, “Lead optimization of a novel series of imidazo[1,2-a]pyridine amides leading to a clinical candidate (Q203) as a multi- and extensively-drug-resistant anti-tuberculosis agent” (J Med Chem, 2014)
In brackets after ≈: the same amount, converted by molar mass.

Experiments:
Cytochrome P450 2D6 = Cytochrome P450 2D6 (Homo sapiens, UniProt P10635); test: Inhibition of recombinant CYP2D6 (unknown origin) by LC/MS/MS analysis; format: ADME
Procedure, shortened: (§1)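 Recombinant CYP enzymes (5 pmol/mL) with substrate, in 100 mM potassium phosphate pH 7.4, 3.3 mM MgCl2, with or without 1 mM NADPH; incubated 10 min (CYP1A2, CYP2C9), 20 min (CYP2C19, CYP2D6), or 3 min (CYP3A4); stopped with cold stop solution containing tolbutamide internal standard; metabolite measured by LC-MS/MS.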

[1] = Half life in mouse at 10 mg/kg, po; format: ADME, organism-based; parameters: dose 10 mg/kg, route oral; settings: in vivo
Procedure, shortened: (§2)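 Mice dosed at 2 mg/kg i.v. and 10 mg/kg p.o.; plasma sampled and PK parameters (half-life, clearance, volume of distribution, Cmax, Tmax, AUC, oral bioavailability) derived from the plasma concentration–time profiles.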

Cytochrome P450 2C9 = Cytochrome P450 2C9 (Homo sapiens, UniProt P11712); test: Inhibition of recombinant CYP2C9 (unknown origin) by LC/MS/MS analysis; format: ADME; procedure, shortened: as §1
Cytochrome P450 2C19 = Cytochrome P450 2C19 (Homo sapiens, UniProt P33261); test: Inhibition of recombinant CYP2C19 (unknown origin) by LC/MS/MS analysis; format: ADME; procedure, shortened: as §1
Cytochrome P450 3A4 = Cytochrome P450 3A4 (Homo sapiens, UniProt P08684); test: Inhibition of recombinant CYP3A4 (unknown origin) by LC/MS/MS analysis; format: ADME; procedure, shortened: as §1
[2] = Half life in mouse liver microsomes; format: ADME
Procedure, shortened: (§3)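 Metabolic stability measured by incubation in human or mouse liver microsomal preparations; half-life reported.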

[3] = Elimination half life in mouse at 2 mg/kg, iv; format: ADME, organism-based; parameters: dose 2 mg/kg, route intravenous; settings: in vivo, read-out: beta t1/2 (converted); procedure, shortened: as §2
[4] = AUC (0 to infinity) in mouse at 10 mg/kg, po; format: ADME, organism-based; parameters: time infinity, dose 10 mg/kg, route oral; settings: plasma; procedure, shortened: as §2
[5] = test system: Mycobacterium tuberculosis; test: Antimycobacterial activity against Mycobacterium tuberculosis H37Rv in macrophages; format: functional
Procedure, shortened: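 M. tuberculosis H37Rv replicating inside macrophages; intracellular MIC80 determined, i.e. concentration inhibiting 80% of growth.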

[6] = test system: Mycobacterium tuberculosis; test: Antimycobacterial activity against Mycobacterium tuberculosis H37Rv infected in BALB/c mouse assessed as lung bacterial load administered 3 weeks after infection via oral gavage for 28 days, five times per week measured per lung; format: functional, organism-based
Procedure, shortened: (§4)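 BALB/c mice infected intranasally with 2 x10^2 to 2 x 10^3 CFU M. tuberculosis H37Rv; oral gavage treatment started 3 weeks post-infection, given five times per week for 28 days; lung bacterial burden enumerated as log10 CFU per lung; values reported ± spread; untreated infected mice as baseline.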

[7] = Solubility of the compound in aqueous solution at pH 2.1; format: physicochemical
[8] = Cmax in mouse at 10 mg/kg, po; format: ADME, organism-based; parameters: dose 10 mg/kg, route oral; settings: in vivo; procedure, shortened: as §2
[9] = Clearence in mouse at 2 mg/kg, iv; format: ADME, organism-based; parameters: dose 2 mg/kg, route intravenous; settings: in vivo; procedure, shortened: as §2
[10] = Oral bioavailability in mouse at 10 mg/kg; format: ADME, organism-based; settings: in vivo; procedure, shortened: as §2
Cytochrome P450 1A2 = target: T1, Cytochrome P450 1A2 (Homo sapiens, UniProt P05177); test: Inhibition of recombinant CYP1A2 (unknown origin) by LC/MS/MS analysis; format: ADME; procedure, shortened: as §1
T1 sequence (P05177 whole entry): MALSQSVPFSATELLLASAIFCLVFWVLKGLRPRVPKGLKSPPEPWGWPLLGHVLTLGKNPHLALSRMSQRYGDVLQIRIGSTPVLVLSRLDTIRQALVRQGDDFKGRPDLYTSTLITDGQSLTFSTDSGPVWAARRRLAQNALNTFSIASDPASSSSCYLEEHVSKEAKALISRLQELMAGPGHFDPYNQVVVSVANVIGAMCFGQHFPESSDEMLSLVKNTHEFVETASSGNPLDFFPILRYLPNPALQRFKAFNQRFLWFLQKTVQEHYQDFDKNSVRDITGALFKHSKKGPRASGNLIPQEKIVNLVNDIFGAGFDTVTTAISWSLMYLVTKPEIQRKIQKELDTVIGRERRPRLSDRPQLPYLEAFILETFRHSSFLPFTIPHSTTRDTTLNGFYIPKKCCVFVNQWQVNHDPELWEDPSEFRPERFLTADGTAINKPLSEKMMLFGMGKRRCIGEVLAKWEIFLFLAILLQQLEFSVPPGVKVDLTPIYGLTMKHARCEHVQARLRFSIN

[11] = test system: Mycobacterium tuberculosis; test: Antimycobacterial activity against Mycobacterium tuberculosis H37Rv infected in BALB/c mouse assessed as lung bacterial load at 10 mg/kg administered 3 weeks after infection via oral gavage for 28 days, five times per week measured per lung (reference value: 7.24 +/- 0.17 log10 CFU); format: functional; procedure, shortened: as §4
[12] = Half life in human liver microsomes; format: ADME; procedure, shortened: as §3
[13] = Tmax in mouse at 10 mg/kg, po; format: ADME, organism-based; parameters: dose 10 mg/kg, route oral; settings: in vivo; procedure, shortened: as §2
[14] = test system: Mycobacterium tuberculosis; test: Antimycobacterial activity against Mycobacterium tuberculosis H37Rv in liquid broth culture medium; format: functional
Procedure, shortened: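 M. tuberculosis H37Rv replicating in liquid broth culture medium; MIC80 determined, i.e. concentration inhibiting 80% of growth.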

[15] = Volume of distribution at steady state in mouse at 2 mg/kg, iv; format: ADME, organism-based; parameters: dose 2 mg/kg, route intravenous; settings: in vivo, read-out: Vdss; procedure, shortened: as §2
[16] = test system: Mycobacterium tuberculosis; test: Antimycobacterial activity against Mycobacterium tuberculosis H37Rv infected in BALB/c mouse assessed as lung bacterial load at 2 mg/kg administered 3 weeks after infection via oral gavage for 28 days, five times per week measured per lung (reference value: 7.24 +/- 0.17 log10 CFU); format: functional; procedure, shortened: as §4
[17] = test system: Mycobacterium tuberculosis; test: Antimycobacterial activity against Mycobacterium tuberculosis H37Rv infected in BALB/c mouse assessed as lung bacterial load at 50 mg/kg administered 3 weeks after infection via oral gavage for 28 days, five times per week measured per lung (reference value: 7.24 +/- 0.17 log10 CFU); format: functional; procedure, shortened: as §4
[18] = Solubility of the compound in phosphate buffer at pH 7.4; format: physicochemical
[19] = test system: Mycobacterium tuberculosis; test: Antimycobacterial activity against Mycobacterium tuberculosis H37Rv infected in BALB/c mouse assessed as lung bacterial load at 15 mg/kg administered 3 weeks after infection via oral gavage for 28 days, five times per week measured per lung (reference value: 7.24 +/- 0.17 log10 CFU); format: functional; procedure, shortened: as §4

Sequence of Cytochrome P450 2C19 (P33261 whole entry): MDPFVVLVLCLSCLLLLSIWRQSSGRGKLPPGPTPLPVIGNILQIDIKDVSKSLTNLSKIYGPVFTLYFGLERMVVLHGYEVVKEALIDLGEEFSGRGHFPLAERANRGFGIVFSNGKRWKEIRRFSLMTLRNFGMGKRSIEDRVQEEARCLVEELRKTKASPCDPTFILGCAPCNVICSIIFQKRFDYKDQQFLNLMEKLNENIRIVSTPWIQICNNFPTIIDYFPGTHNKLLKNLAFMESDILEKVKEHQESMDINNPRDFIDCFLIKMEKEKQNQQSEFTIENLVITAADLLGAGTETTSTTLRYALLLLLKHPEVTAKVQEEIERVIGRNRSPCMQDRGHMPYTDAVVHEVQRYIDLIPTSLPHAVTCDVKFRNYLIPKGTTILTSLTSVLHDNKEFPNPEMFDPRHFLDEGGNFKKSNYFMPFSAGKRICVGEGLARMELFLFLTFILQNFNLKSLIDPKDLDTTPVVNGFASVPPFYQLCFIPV
Sequence of Cytochrome P450 2D6 (P10635 whole entry): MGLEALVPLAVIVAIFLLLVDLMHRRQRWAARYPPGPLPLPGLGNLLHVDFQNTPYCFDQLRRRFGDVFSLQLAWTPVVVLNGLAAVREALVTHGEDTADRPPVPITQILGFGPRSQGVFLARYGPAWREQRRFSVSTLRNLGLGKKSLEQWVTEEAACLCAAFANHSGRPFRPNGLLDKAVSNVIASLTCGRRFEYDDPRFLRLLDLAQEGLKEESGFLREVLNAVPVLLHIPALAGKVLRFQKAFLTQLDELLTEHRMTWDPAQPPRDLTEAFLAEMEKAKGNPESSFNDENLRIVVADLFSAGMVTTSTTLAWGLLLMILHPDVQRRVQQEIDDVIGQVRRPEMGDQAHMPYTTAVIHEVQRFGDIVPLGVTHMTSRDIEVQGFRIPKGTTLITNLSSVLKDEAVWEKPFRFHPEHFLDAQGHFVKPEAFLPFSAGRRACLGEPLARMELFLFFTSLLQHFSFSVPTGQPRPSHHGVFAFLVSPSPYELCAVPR
Sequence of Cytochrome P450 2C9 (P11712 whole entry): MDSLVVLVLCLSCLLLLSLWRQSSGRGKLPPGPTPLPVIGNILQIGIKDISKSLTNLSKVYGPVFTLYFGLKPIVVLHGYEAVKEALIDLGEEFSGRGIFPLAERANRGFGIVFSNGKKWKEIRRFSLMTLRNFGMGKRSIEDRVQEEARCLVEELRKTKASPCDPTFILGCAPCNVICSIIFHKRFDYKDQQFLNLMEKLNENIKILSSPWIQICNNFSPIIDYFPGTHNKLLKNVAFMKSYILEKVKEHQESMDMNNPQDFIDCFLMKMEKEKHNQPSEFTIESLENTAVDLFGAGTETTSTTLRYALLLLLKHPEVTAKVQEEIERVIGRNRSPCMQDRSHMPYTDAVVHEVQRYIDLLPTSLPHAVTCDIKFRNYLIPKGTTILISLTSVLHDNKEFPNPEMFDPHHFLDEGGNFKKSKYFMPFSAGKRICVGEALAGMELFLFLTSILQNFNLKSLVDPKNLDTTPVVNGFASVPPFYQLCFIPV
Sequence of Cytochrome P450 3A4 (P08684 whole entry): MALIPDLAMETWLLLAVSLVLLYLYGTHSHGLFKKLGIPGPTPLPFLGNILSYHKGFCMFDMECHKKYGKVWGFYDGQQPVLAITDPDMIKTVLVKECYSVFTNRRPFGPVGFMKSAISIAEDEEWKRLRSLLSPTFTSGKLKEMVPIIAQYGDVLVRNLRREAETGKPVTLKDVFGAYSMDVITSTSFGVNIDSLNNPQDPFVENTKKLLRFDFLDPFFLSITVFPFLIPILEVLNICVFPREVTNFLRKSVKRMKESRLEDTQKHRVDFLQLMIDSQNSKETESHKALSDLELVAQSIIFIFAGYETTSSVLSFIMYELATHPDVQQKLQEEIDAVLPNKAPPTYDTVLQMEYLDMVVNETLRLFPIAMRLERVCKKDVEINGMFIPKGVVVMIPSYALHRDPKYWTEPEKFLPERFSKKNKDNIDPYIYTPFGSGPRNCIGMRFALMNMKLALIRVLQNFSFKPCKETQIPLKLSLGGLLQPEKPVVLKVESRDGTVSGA

| Compound | IC50 (Cytochrome P450 2D6) [µM] | half-life [1] [h] | IC50 (Cytochrome P450 2C9) [µM] | IC50 (Cytochrome P450 2C19) [µM] | IC50 (Cytochrome P450 3A4) [µM] | half-life [2] [h] | half-life [3] [h] | AUC(0-inf) [4] [ng·h/mL] | MIC80 [5] [nM] | inhibition [6] | solubility [7] [µg/mL] | Cmax [8] [ng/mL] | clearance [9] [mL/min/kg] | bioavailability [10] [%] | IC50 (Cytochrome P450 1A2) [µM] | half-life [12] [h] | Tmax [13] [h] | MIC80 [14] [nM] | Vd [15] [L/kg] | solubility [18] [µg/mL] | also measured |
| --- | --- | --- | --- | --- | --- | --- | --- | --- | --- | --- | --- | --- | --- | --- | --- | --- | --- | --- | --- | --- | --- |
| CCc1nc2cc(Cl)ccn2c1C(=O)NCc1ccc(N2CCC(c3ccc(OC(F)(F)F)cc3)CC2)cc1 | > 100 | 21.3 | 0.14 | 0.29 | > 100 | > 2 | 62.3 | 27300 | 3.7 (≈ 2.06 ng/mL) | Dose-dependent effect | 55.8 (≈ 100 µM) | 1990 | 3.15 | 80.2 | > 100 | > 2 | 2 | 4 (≈ 2.23 ng/mL) | 14.3 | 1.32 (≈ 2.37 µM) | log10cfu [11]: 5.72; log10cfu [16]: 6.23; log10cfu [17]: 5.65 |
| CCc1nc2cc(Cl)ccn2c1C(=O)NCc1ccc(N2CCN(c3ccc(F)cc3)CC2)cc1 | > 40 | 9.4 | > 40 | > 40 | > 40 | 0.555 | 6.15 | 59600 | 0.3 (≈ 0.148 ng/mL) |  |  | 4450 | 1.9 | 69.9 | > 40 | > 2 | 2 | 5.7 (≈ 2.8 ng/mL) | 0.877 |  |  |
| NNC(=O)c1ccncc1 [ISONIAZID] |  |  |  |  |  |  |  |  | 617 (≈ 84.6 ng/mL) | Dose-dependent effect |  |  |  |  |  |  |  | 449 (≈ 61.6 ng/mL) |  |  | log10cfu [19]: 5.01 |
| CCc1nc2ccc(Cl)cn2c1C(=O)NCc1ccc(N2CCC(c3ccc(OC(F)(F)F)cc3)CC2)cc1 [TELACEBEC] | > 100 | 23.4 | > 100 | > 100 | > 100 | > 2 | 16.5 | 44100 | 1.43 (≈ 0.797 ng/mL) |  | 41.5 (≈ 74.5 µM) | 1490 | 4 | 90.7 | > 100 | > 2 | 2 | 4 (≈ 2.23 ng/mL) | 5.27 | 1.71 (≈ 3.07 µM) |  |
